One experiment concerns Human immunodeficiency virus 1. The experiment can be described thus: In vitro inhibitory concentration against HIV-1 Y181C mutant strain. It counts as functional, organism-based.
Conditions: not given
In a few lines: (§1)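 MT4 human T-lymphoblastoid cells, grown in RPMI 1640 with 10% fetal calf serum and antibiotics at 37 °C under 5% CO2. Mutant HIV-1 strains were added at 200 CCID50/well with 30 000 cells/well across a compound concentration range. After 5 days at 37 °C, viability was read by MTT colorimetry. EC50 is the concentration giving 50% infection relative to the drug-free control.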
Take `CCNc1c(Cc2cc(C)cc(C)c2)c(CC)c(C)[nH]c1=O`: the IC50 was found to be 100000 nM.

Turning to `CCCc1c(C)[nH]c(=O)c(N(C)C)c1Cc1cc(C)cc(C)c1`, the IC50 was 316 nM. This IC50 is about 320-fold lower than that of the compound before.

`CCc1c(C)[nH]c(=O)c(N(CC)CC)c1Cc1cc(C)cc(C)c1` had an IC50 of 1260 nM.

On to `CCc1c(C)[nH]c(=O)c(N(C)CCCO)c1Cc1cccc(C)c1`, for which the concentration for half-maximal inhibition (IC50) is 1580 nM.

`COCCCc1c(C)nc(O)c(N(C)C)c1C(=O)c1cc(C)cc(C)c1` returned an IC50 of 50 nM.

As to `CCc1c(C)[nH]c(=O)c(N(C)CCO)c1Cc1cccc(C)c1`, the half-maximal inhibitory concentration (IC50) was determined as 1260 nM.

In turn, `CCc1c(C)[nH]c(=O)c(N(C)CCCCCO)c1Cc1cc(C)cc(C)c1` had an IC50 of 126 nM.

The subject of a further experiment is Human immunodeficiency virus 1. The experiment is described as follows: Selective index value (ratio of CC50 to IC50 value)against HIV LAI cell line.
Conditions: not given
It counts as functional. In a few lines: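 Ratio of CC50 to IC50 against LAI. CC50 came from mock-infected MT4 cultures (30 000 cells/well) given the same compound concentration range, run in parallel with LAI-infected cultures (200 CCID50/well). Incubation was 5 days at 37 °C in 5% CO2, with MTT viability read-out.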
For the compound `CCNc1c(Cc2cc(C)cc(C)c2)c(CC)c(C)[nH]c1=O`, the SI was determined as 126.

On to `CCCc1c(C)[nH]c(=O)c(N(C)C)c1Cc1cc(C)cc(C)c1`, for which the SI turned out to be 2000.

As for `CCc1c(C)[nH]c(=O)c(N(CC)CC)c1Cc1cc(C)cc(C)c1`, the SI stood at 6310.

For `CCc1c(C)[nH]c(=O)c(N(C)CCCO)c1Cc1cccc(C)c1`, the SI is 31600.

`COCCCc1c(C)nc(O)c(N(C)C)c1C(=O)c1cc(C)cc(C)c1`: the SI worked out at 12600.

`CCc1c(C)[nH]c(=O)c(N(C)CCO)c1Cc1cccc(C)c1`: the SI came out at 7940.

Turning to `CCc1c(C)[nH]c(=O)c(N(C)CCCCCO)c1Cc1cc(C)cc(C)c1`, the SI turned out to be 12600.

In the next experiment the test system is Human immunodeficiency virus 1. The experiment is described as follows: In vitro inhibitory concentration against HIV K103N mutant strain. It counts as functional, organism-based.
Conditions: not given
In a few lines:
as §1
On to `CCNc1c(Cc2cc(C)cc(C)c2)c(CC)c(C)[nH]c1=O`, for which half-maximal inhibition (IC50) was put at 316 nM. In other words, the sub-micromolar range.

`CCCc1c(C)[nH]c(=O)c(N(C)C)c1Cc1cc(C)cc(C)c1`: the IC50 was 79 nM.

On to `CCc1c(C)[nH]c(=O)c(N(CC)CC)c1Cc1cc(C)cc(C)c1`, for which the midpoint of inhibition, the IC50, lay at 398 nM. This IC50 is about 5-fold higher than that of the compound before.

`CCc1c(C)[nH]c(=O)c(N(C)CCCO)c1Cc1cccc(C)c1` came in with an IC50 of 316 nM.

In turn, `COCCCc1c(C)nc(O)c(N(C)C)c1C(=O)c1cc(C)cc(C)c1` had an IC50 of 10 nM.

As for `CCc1c(C)[nH]c(=O)c(N(C)CCO)c1Cc1cccc(C)c1`, the IC50 was determined as 794 nM.

As to `CCc1c(C)[nH]c(=O)c(N(C)CCCCCO)c1Cc1cc(C)cc(C)c1`, inhibition was half-maximal at 100 nM (IC50).

A further experiment relates to Human immunodeficiency virus 1. The experiment can be described thus: In vitro inhibitory concentration against HIV LAI cell line. It counts as functional, organism-based. The following applies: Human immunodeficiency virus 1, LAI. In outline:
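HIV-1 LAI was added at 200 CCID50/well to MT4 human T-lymphoblastoid cells (30 000 cells/well) across a concentration range of compound. Cells were grown in RPMI 1640 with 10% fetal calf serum and antibiotics. After 5 days at 37 °C in 5% CO2, cell viability was read by MTT colorimetry. EC50 was the concentration giving 50% infection versus the drug-free control.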
`CCNc1c(Cc2cc(C)cc(C)c2)c(CC)c(C)[nH]c1=O` came in with an IC50 of 16 nM.

`CCCc1c(C)[nH]c(=O)c(N(C)C)c1Cc1cc(C)cc(C)c1` showed an IC50 of 50 nM.

With `CCc1c(C)[nH]c(=O)c(N(CC)CC)c1Cc1cc(C)cc(C)c1`, half-maximal inhibition (IC50) required 16 nM.

Turning to `CCc1c(C)[nH]c(=O)c(N(C)CCCO)c1Cc1cccc(C)c1`, the IC50 came to 3 nM. Against the preceding compound, the IC50 is about 5.3-fold lower.

With `COCCCc1c(C)nc(O)c(N(C)C)c1C(=O)c1cc(C)cc(C)c1`, the IC50 came to 2 nM.

As to `CCc1c(C)[nH]c(=O)c(N(C)CCO)c1Cc1cccc(C)c1`, the IC50 was 5 nM.

On to `CCc1c(C)[nH]c(=O)c(N(C)CCCCCO)c1Cc1cc(C)cc(C)c1`, for which the IC50 came to 4 nM.

Another experiment has as its system Human immunodeficiency virus 1. The experiment can be described thus: In vitro inhibitory concentration against HIV Y188L mutant strain. It counts as functional, organism-based.
Conditions: not given
In a few lines: as §1
For the compound `CCNc1c(Cc2cc(C)cc(C)c2)c(CC)c(C)[nH]c1=O`, it took 100000 nM to reach half-maximal inhibition (IC50).

In the case of `CCCc1c(C)[nH]c(=O)c(N(C)C)c1Cc1cc(C)cc(C)c1`, the IC50 was 631 nM.

For `CCc1c(C)[nH]c(=O)c(N(CC)CC)c1Cc1cc(C)cc(C)c1`, 2510 nM corresponded to half-maximal inhibition (IC50).

On to `CCc1c(C)[nH]c(=O)c(N(C)CCCO)c1Cc1cccc(C)c1`, for which the IC50 was 5010 nM.

In the case of `COCCCc1c(C)nc(O)c(N(C)C)c1C(=O)c1cc(C)cc(C)c1`, the IC50 was determined as 200 nM.

Consider `CCc1c(C)[nH]c(=O)c(N(C)CCO)c1Cc1cccc(C)c1`, for which the IC50 was 12600 nM.

`CCc1c(C)[nH]c(=O)c(N(C)CCCCCO)c1Cc1cc(C)cc(C)c1`: the IC50 was 2510 nM.

A further experiment has as its system Human immunodeficiency virus 1. The experiment is described as follows: In vitro inhibitory concentration against HIV L100I mutant strain. In kind it is functional, organism-based.
Conditions: not given
In outline:
as §1
`COCCCc1c(C)nc(O)c(N(C)C)c1C(=O)c1cc(C)cc(C)c1` yielded an IC50 of 8 nM.

The record behind these values is ChEMBL document CHEMBL1145200, “4-Benzyl and 4-benzoyl-3-dimethylaminopyridin-2(1H)-ones: in vitro evaluation of new C-3-amino-substituted and C-5,6-alkyl-substituted analogues against clinically important HIV mutant strains” (J Med Chem, 2005).
